Here are results for ten compounds from ChEMBL document CHEMBL2150978, “Phosphorodiamidates as a promising new phosphate prodrug motif for antiviral drug discovery: application to anti-HCV agents” (J Med Chem, 2011).

Data set [1] has as its system Liver. The data set can be described thus: Cmax in Sprague-Dawley rat liver assessed as 2'-C-methyl guanosine triphosphate level at 10 mg/kg, po up to 24 hrs by LC-MS/Ms analysis. The following applies: in vivo. It is filed as ADME, organism-based. The arrangement: dose 10 mg/kg, route oral. The essentials:
(§1)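 Male Sprague-Dawley rats dosed orally by gavage at 10 mg/kg in 95% Capmul MCM/5% Tween 80. Livers collected terminally at eight time points up to 24 h and snap-frozen in liquid nitrogen. Liver 2′-C-methylguanosine triphosphate quantified by LC-MS/MS, linear over 100−4000 ng per gram of tissue (r² ≥ 0.99, ≥85% accuracy, ≤2% CV).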

For data set [2], the system named is Liver. Put plainly: Clast in Sprague-Dawley rat liver assessed as 2'-C-methyl guanosine triphosphate level at 10 mg/kg, po up to 24 hrs by LC-MS/Ms analysis. The arrangement: dose 10 mg/kg, route oral. It is filed as ADME, organism-based. The following applies: in vivo. The essentials: as §1
Data set [3] deals with Liver. The data set can be described thus: Tmax in Sprague-Dawley rat liver assessed as 2'-C-methyl guanosine triphosphate level at 10 mg/kg, po up to 24 hrs by LC-MS/Ms analysis. The arrangement: dose 10 mg/kg, route oral. As to conditions: in vivo; call rule not given here. Type of data set: ADME, organism-based. The essentials: as §1
For data set [4], the system named is Liver. The data set can be described thus: AUC (0 to t) in Sprague-Dawley rat liver assessed as 2'-C-methyl guanosine triphosphate level at 10 mg/kg, po up to 24 hrs by LC-MS/Ms analysis. It is filed as ADME, organism-based. The arrangement: dose 10 mg/kg, route oral. As to conditions: in vivo. The essentials: as §1
A further data set concerns Hepatitis C virus. The data set can be described thus: Antiviral activity against Hepatitis C virus subtype 1b Con1 infected in human Huh7 cells assessed as inhibition of HCV replicon-encoded Renilla luciferase reporter activity after 72 hrs by HCV replicon assay. Type of data set: functional, organism-based, Hepacivirus hominis. As to conditions: Con1, Huh-7, 72 h. Summed up:
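Huh7 cells stably carrying a bicistronic subgenomic genotype 1b (Con1) replicon with Renilla luciferase reporter, seeded at 2 × 10⁴ cells/well the day before. Four-fold serial dilutions in growth medium, no-drug controls on each plate; 3 days at 37 °C, 5% CO₂. Luciferase reagent 20 min, then luminescence (RLU) read; EC₅₀ derived.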
A general note: Replicon systems follow genome replication, usually without infectious particles.

Data set [5] is described as follows: Cytotoxicity against human HuH7 cells after 3 days. Type of data set: cell-based, Huh-7. Summed up:
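Huh7 replicon cells seeded at 2 × 10⁴ per well one day before dosing. Four-fold serial dilutions in growth medium, no-drug controls on each plate. Incubated 3 days at 37 °C, 5% CO₂. Viability read by CellTiter-Glo luminescence after 20 min with reagent.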

Data set [6] can be described thus: Selectivity index, ratio of CC50 for human HuH7 cells to EC50 for Hepatitis C virus subtype 1b Con1. Type of data set: toxicity, cell-based, Huh-7. As to conditions: read-out: Ratio CC50/EC50. The essentials:
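Huh7 cells carrying a stable bicistronic subgenomic genotype 1b (Con1) HCV replicon with Renilla luciferase reporter, 2 × 10⁴ cells per well. Four-fold serial dilutions, 3 days at 37 °C, 5% CO₂. Replicon inhibition read by luciferase luminescence (RLU) and cytotoxicity by CellTiter-Glo in the same cell line. SI taken as CC50/EC50.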

Data set [7] can be described thus: Stability in phosphate buffer at pH 7 after 14 hrs by [31P] NMR spectroscopy. Type of data set: physicochemical. As to conditions: pH 7, 14 h.
The nature of data set [8]: Stability in phosphate buffer assessed as compound decomposition by HPLC. It is filed as physicochemical.
Data set [9] is described as follows: Stability in citric acid-HCl buffer at pH 2 incubated for 14 hrs at 37 or 47 degC by [31P] NMR spectroscopy. Type of data set: physicochemical. As to conditions: pH 2, 14 h. Summed up:
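Compound in citric acid−HCl buffer pH 2, held at 37 or 47 °C and monitored by ³¹P NMR over 14 h.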

Data set [10] can be described thus: Stability of the compound in triethylammonium bicarbonate buffer assessed as compound decomposition at pH 8.5 incubated at 37 degC by [31P] NMR spectroscopy. Type of data set: physicochemical. Summed up: (§2)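 Base stability tested at pH 8.5 and at pH 11, both at 37 °C, followed by ³¹P NMR, with pH 11 samples followed to 17 h. Half-life estimated assuming first-order decay.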

Data set [11] is described as follows: Stability of the compound in triethylammonium bicarbonate buffer assessed as compound decomposition at pH 11 incubated at 37 degC by [31P] NMR spectroscopy. It is filed as physicochemical. The essentials:
as §2

For a further data set, the system named is Serum. Put plainly: Stability in human serum incubated for 12 hrs by [31P] NMR spectroscopy. Type of data set: ADME, cell-free.
The nature of data set [12]: Drug metabolism in acetone-d6 and TRIZMA buffer at pH 7.4 assessed as (S)-2-((((2R,3R,4R,5R)-5-(2-amino-6-methoxy-9H-purin-9-yl)-3,4-dihydroxy-4-methyltetrahydrofuran-2-yl)methoxy)oxidophosphorylamino)propanoate level at 6.95 ppm at pH 7.4 after 1 hr by 31P NMR in presence of carboxypeptidase Y. Type of data set: physicochemical. As to conditions: pH 7.4, 1 h. Summed up:
(§3)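 Compound (about 5 mg) in 200 μL acetone-d₆ plus 400 μL Trizma buffer pH 7.4. Baseline ³¹P NMR recorded, then 0.3−0.5 mg carboxypeptidase Y in 200 μL Trizma pH 7.4 added. Processing followed by ³¹P NMR kinetics. A buffer phosphate impurity peak stays constant throughout.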

Data set [13] is described as follows: Drug metabolism in acetone-d6 and TRIZMA buffer at pH 7.4 assessed as (S)-2-((((2R,3R,4R,5R)-5-(2-amino-6-methoxy-9H-purin-9-yl)-3,4-dihydroxy-4-methyltetrahydrofuran-2-yl)methoxy)oxidophosphorylamino)propanoate level at 6.94 ppm at pH 7.4 after 1 hr by 31P NMR in presence of carboxypeptidase Y. Type of data set: physicochemical. As to conditions: pH 7.4, 1 h. The essentials:
as §3

Data set [14] in a line: Stability of the compound in triethylammonium bicarbonate buffer assessed as compound decomposition at pH 11 incubated for 17 hrs at 37 degC by [31P] NMR spectroscopy. It is filed as physicochemical. The following applies: pH 11, 17 h. The essentials:
as §2

SMILES strings stand for the structures.

As usually defined, the Cmax is the highest concentration seen after dosing. In general, Tmax refers to the time at which the peak concentration occurs. In the case of `COc1nc(N)nc2c1ncn2[C@@H]1O[C@H](COP(=O)(N[C@@H](C)C(=O)OCC(C)(C)C)Oc2cccc3ccccc23)[C@@H](O)[C@@]1(C)O` (some centres undefined) [BMS-986094], the Cmax with Liver [1] was 1446.7 ng/g. Besides, the Clast in the data set with Liver [2] was 983.3 ng/g. The Tmax with Liver [3] amounted to 8 h. Besides, the AUCt in the data set on Liver [4] amounted to 24557 ng·h/g.
The EC50 is the midpoint of the concentration-response curve. In general, EC90 refers to the point of the concentration-response curve where the effect stands at 90%. Broadly, the CC50 is the concentration giving 50% cytotoxicity. Low values mean greater toxicity to the cells, high ones lower toxicity to the cells. As for `CC[C@H](C)[C@H](NP(=O)(N[C@H](C(=O)OC1CCCCC1)[C@@H](C)CC)OC[C@H]1O[C@@H](n2cnc3c(OC)nc(N)nc32)[C@](C)(O)[C@@H]1O)C(=O)OC1CCCCC1` (mixture of isomers), in the data set on Hepatitis C virus, the EC50 is 4000 nM and the EC90 turned out to be 7100 nM. Also, the CC50 at 72 h in data set [5] was determined as 14000 nM. Further, the selectivity ratio in [6] was 4.
For the compound `COc1nc(N)nc2c1ncn2[C@@H]1O[C@H](COP(=O)(N[C@H](C)C(=O)OCC(C)(C)C)N[C@H](C)C(=O)OCC(C)(C)C)[C@@H](O)[C@@]1(C)O` (mixture of isomers), in the data set on Hepatitis C virus, the EC50 is 110 nM and the 90% effect concentration (EC90) came to 500 nM. The 50% cytotoxic concentration (CC50) at 72 h in [5] was greater than 100000 nM. In addition, the Cmax in the data set with Liver [1] is on record as 598.3 ng/g. Further, in the data set on Liver [2], the Clast amounted to 441.7 ng/g. For the same compound, in the data set with Liver [3], the Tmax was 8 h. Moreover, the AUCt with Liver [4] is 11608 ng·h/g.
For `COc1nc(N)nc2c1ncn2[C@@H]1O[C@H](COP(=O)(N[C@@H](C)C(=O)OC2CCCC2)N[C@@H](C)C(=O)OC2CCCC2)[C@@H](O)[C@@]1(C)O` (mixture of isomers), in the data set on Hepatitis C virus, the concentration giving a half-maximal response (EC50) worked out at 60 nM and the EC90 is 220 nM. For the same compound, the CC50 at 72 h in data set [5] is greater than 100000 nM. The Cmax in the data set with Liver [1] amounted to 1523.3 ng/g. Besides, the Clast in the data set on Liver [2] worked out at 610 ng/g. The Tmax in the data set on Liver [3] came to 8 h. Besides, the AUCt with Liver [4] amounted to 24546 ng·h/g.
Take `COc1nc(N)nc2c1ncn2[C@@H]1O[C@H](COP(=O)(N[C@@H](C)C(=O)OCC(C)(C)C)N[C@@H](C)C(=O)OCC(C)(C)C)[C@@H](O)[C@@]1(C)O` (mixture of isomers): the EC50 in the data set on Hepatitis C virus came to 60 nM. The EC90 in the data set with Hepatitis C virus is 200 nM. In data set [5], this compound came in with a CC50 at 72 h greater than 100000 nM. In addition, in data set [6], the selectivity ratio was greater than 1600. Further, the Stability result (in data set [7]; in [8]; in data set [9]; in [10]; in data set [11]; in the data set on Serum) was “Stable” each time. The Stability entry in [14] is on record as “Stable”. The Drug metabolism entry in data set [12] and in data set [13] was “Active” each time. The Cmax in the data set on Liver [1] amounted to 1580 ng/g. The Clast in the data set on Liver [2] came to 800 ng/g. In the data set with Liver [3], the Tmax stood at 8 h. The AUCt in the data set on Liver [4] is 25147 ng·h/g.
Turning to `CCCCCOC(=O)[C@H](C)NP(=O)(N[C@@H](C)C(=O)OCCCCC)OC[C@H]1O[C@@H](n2cnc3c(OC)nc(N)nc32)[C@](C)(O)[C@@H]1O` (mixture of isomers), in the data set with Hepatitis C virus, the EC50 is 30 nM and the EC90 came out at 110 nM. This compound also came in with a CC50 at 72 h in [5] of 65000 nM. Also, in the data set on Liver [1], the Cmax is reported as 1042.3 ng/g. In the data set with Liver [2], the Clast is on record as 506 ng/g. For the same compound, the time of peak concentration (Tmax) with Liver [3] was found to be 8 h. In the data set on Liver [4], the AUCt came out at 18600 ng·h/g.
Regarding `CCCCOC(=O)[C@H](C)NP(=O)(N[C@@H](C)C(=O)OCCCC)OC[C@H]1O[C@@H](n2cnc3c(OC)nc(N)nc32)[C@](C)(O)[C@@H]1O` (mixture of isomers), in the data set with Hepatitis C virus, the EC50 was 70 nM and the 90% effect concentration (EC90) was found to be 230 nM. For the same compound, the CC50 at 72 h in [5] is greater than 100000 nM. In addition, in the data set with Liver [1], the Cmax is 1553.3 ng/g. Also, the Clast in the data set with Liver [2] is 719.7 ng/g. The Tmax in the data set with Liver [3] came out at 8 h. Further, the AUCt with Liver [4] is 27671 ng·h/g.
For `COc1nc(N)nc2c1ncn2[C@@H]1O[C@H](COP(=O)(N[C@@H](C)C(=O)OC2Cc3ccccc3C2)N[C@@H](C)C(=O)OC2Cc3ccccc3C2)[C@@H](O)[C@@]1(C)O` (mixture of isomers), in the data set on Hepatitis C virus, the EC50 came to 580 nM and the EC90 stood at 1300 nM. In addition, in [5], it took 70000 nM to reach half-maximal cytotoxicity (CC50 at 72 h). In the data set with Liver [1], the maximum concentration (Cmax) was 632 ng/g. Further, the Clast in the data set on Liver [2] stood at 632 ng/g. In addition, the Tmax with Liver [3] was 24 h. Moreover, the AUCt in the data set with Liver [4] was found to be 10642 ng·h/g.
For the compound `COc1nc(N)nc2c1ncn2[C@@H]1O[C@H](COP(=O)(N[C@H](C(=O)OCc2ccccc2)C(C)C)N[C@H](C(=O)OCc2ccccc2)C(C)C)[C@@H](O)[C@@]1(C)O` (mixture of isomers), in the data set on Hepatitis C virus, the EC50 was found to be 120 nM and the EC90 worked out at 660 nM. For the same compound, it took 49000 nM to reach half-maximal cytotoxicity in data set [5] (CC50 at 72 h). Moreover, the Cmax with Liver [1] came out at 359.5 ng/g. Further, the Clast with Liver [2] is 73.6 ng/g. Moreover, in the data set with Liver [3], the Tmax came out at 4 h. Besides, in the data set on Liver [4], the AUCt came to 4478 ng·h/g.
For `CCC(C)OC(=O)[C@H](C)NP(=O)(N[C@@H](C)C(=O)OC(C)CC)OC[C@H]1O[C@@H](n2cnc3c(OC)nc(N)nc32)[C@](C)(O)[C@@H]1O` (mixture of isomers), in the data set with Hepatitis C virus, the EC50 was determined as 150 nM and the EC90 was determined as 530 nM. This compound had a 50% cytotoxic concentration (CC50) at 72 h in [5] greater than 100000 nM. Besides, the Cmax with Liver [1] is 907.7 ng/g. Further, the Clast with Liver [2] is reported as 538.7 ng/g. Also, in the data set with Liver [3], the Tmax was 8 h. In addition, the AUCt in the data set with Liver [4] is 16252 ng·h/g.
